Laboratory results reported in ChEMBL document CHEMBL3758165, “In vitro interactions between anidulafungin and nonsteroidal anti-inflammatory drugs on biofilms of Candida spp” (2016).

How the values were obtained:
Type in all cases: functional
[1] = tested on: Meyerozyma guilliermondii; experiment: Antibiofilm activity against Candida guilliermondii a410 by two dimensional checkerboard dilution method
Method in brief: (§1)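 Biofilms grown on sterilized PVC disks: 1·10^6 cfu/ml Candida cells adhered for 1.5 h at 37 °C with shaking, washed with PBS, then matured 48 h at 37 °C in RPMI 1640 (MOPS, pH 7). Preformed biofilms were washed and exposed to drug, alone or in two-dimensional checkerboard combination, in RPMI 1640 for 24 h at 37 °C on a rocker.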

Nakaseomyces glabratus [2] = experiment: Antibiofilm activity against Candida glabrata 18a10 by two dimensional checkerboard dilution method; method in brief: as §1
Candida albicans [3] = experiment: Antibiofilm activity against Candida albicans ATCC 10231 by two dimensional checkerboard dilution method; method in brief: as §1
Nakaseomyces glabratus [4] = experiment: Antibiofilm activity against Candida glabrata ATCC 15126 by two dimensional checkerboard dilution method; method in brief: as §1
Candida albicans [5] = experiment: Antibiofilm activity against Candida albicans 17a18 by two dimensional checkerboard dilution method; method in brief: as §1
Candida albicans [6] = experiment: Antibiofilm activity against Candida albicans ATCC 24433 by two dimensional checkerboard dilution method; method in brief: as §1
[7] = tested on: Meyerozyma guilliermondii; experiment: Antibiofilm activity against Candida guilliermondii ATCC 6260 by two dimensional checkerboard dilution method; method in brief: as §1
Candida albicans [8] = experiment: Antibiofilm activity against Candida albicans ATCC 90028 by two dimensional checkerboard dilution method; method in brief: as §1
Nakaseomyces glabratus [9] = experiment: Potentiation of anidulafungin-induced antibiofilm activity against Candida glabrata ATCC 15126 assessed as anidulafungin-fractional inhibitory concentration index by two dimensional checkerboard dilution method
Method in brief: (§2)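 Biofilms grown on PVC disks: 1·10^6 cfu/ml in RPMI 1640 (MOPS, pH 7), 1.5 h adhesion at 37 °C with shaking, PBS wash, 48 h maturation at 37 °C. Preformed biofilms exposed 24 h at 37 °C to anidulafungin/NSAID checkerboard combinations in RPMI. XTT-menadione reduction read at 490 nm. SMIC = 50% metabolic reduction versus drug-free control. Triplicate runs on different days; FIC index calculated.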

Nakaseomyces glabratus [10] = experiment: Antibiofilm activity against Candida glabrata 18a10 by two dimensional checkerboard dilution method in presence of anidulafungin; method in brief: as §1
Nakaseomyces glabratus [11] = experiment: Potentiation of anidulafungin-induced antibiofilm activity against Candida glabrata 18a10 at 0.1 uM to 100 mM after 48 hrs by XTT reduction assay relative to control; parameters: scale not given: the % may be the effect or the level left; method in brief: as §1
Nakaseomyces glabratus [12] = experiment: Antibiofilm activity against Candida glabrata 18a10 at 0.1 uM to 100 mM after 48 hrs by XTT reduction assay relative to control; parameters: scale not given: the % may be the effect or the level left; method in brief: as §1
Candida albicans [13] = experiment: Potentiation of anidulafungin-induced antibiofilm activity against Candida albicans 17a18 assessed as anidulafungin-fractional inhibitory concentration index by two dimensional checkerboard dilution method; method in brief: as §2
Nakaseomyces glabratus [14] = experiment: Potentiation of anidulafungin-induced antibiofilm activity against Candida glabrata 18a10 assessed as anidulafungin-fractional inhibitory concentration index by two dimensional checkerboard dilution method; method in brief: as §2
Nakaseomyces glabratus [15] = experiment: Antibiofilm activity against Candida glabrata 18a10 assessed as fractional inhibitory concentration by two dimensional checkerboard dilution method in presence of anidulafungin; method in brief: as §2
Candida albicans [16] = experiment: Potentiation of anidulafungin-induced antibiofilm activity against Candida albicans ATCC 10231 at 0.1 uM to 100 mM after 48 hrs by XTT reduction assay relative to control; parameters: scale not given: the % may be the effect or the level left; method in brief: as §1
Nakaseomyces glabratus [17] = experiment: Antibiofilm activity against Candida glabrata ATCC 15126 by two dimensional checkerboard dilution method in presence of anidulafungin; method in brief: as §1
[18] = tested on: Meyerozyma guilliermondii; experiment: Antibiofilm activity against Candida guilliermondii a83 at 0.1 uM to 100 mM after 48 hrs by XTT reduction assay relative to control; parameters: scale not given: the % may be the effect or the level left; method in brief: as §1
Candida albicans [19] = experiment: Potentiation of anidulafungin-induced antibiofilm activity against Candida albicans ATCC 90028 at 0.1 uM to 100 mM after 48 hrs by XTT reduction assay relative to control; parameters: scale not given: the % may be the effect or the level left; method in brief: as §1
[20] = tested on: Meyerozyma guilliermondii; experiment: Potentiation of anidulafungin-induced antibiofilm activity against Candida guilliermondii a410 assessed as anidulafungin-fractional inhibitory concentration index by two dimensional checkerboard dilution method; method in brief: as §2
[21] = tested on: Meyerozyma guilliermondii; experiment: Potentiation of anidulafungin-induced antibiofilm activity against Candida guilliermondii a410 at 0.1 uM to 100 mM after 48 hrs by XTT reduction assay relative to control; parameters: scale not given: the % may be the effect or the level left; method in brief: as §1
Candida albicans [22] = experiment: Potentiation of anidulafungin-induced antibiofilm activity against Candida albicans ATCC 24433 assessed as anidulafungin-fractional inhibitory concentration index by two dimensional checkerboard dilution method; method in brief: as §2
[23] = tested on: Meyerozyma guilliermondii; experiment: Potentiation of anidulafungin-induced antibiofilm activity against Candida guilliermondii a83 at 0.1 uM to 100 mM after 48 hrs by XTT reduction assay relative to control; parameters: scale not given: the % may be the effect or the level left; method in brief: as §1
Candida albicans [24] = experiment: Antibiofilm activity against Candida albicans 17a18 assessed as fractional inhibitory concentration by two dimensional checkerboard dilution method in presence of anidulafungin; method in brief: as §2
Nakaseomyces glabratus [25] = experiment: Antibiofilm activity against Candida glabrata ATCC 15126 at 0.1 uM to 100 mM after 48 hrs by XTT reduction assay relative to control; parameters: scale not given: the % may be the effect or the level left; method in brief: as §1
Nakaseomyces glabratus [26] = experiment: Potentiation of anidulafungin-induced antibiofilm activity against Candida glabrata ATCC 15126 at 0.1 uM to 100 mM after 48 hrs by XTT reduction assay relative to control; parameters: scale not given: the % may be the effect or the level left; method in brief: as §1
[27] = tested on: Meyerozyma guilliermondii; experiment: Antibiofilm activity against Candida guilliermondii ATCC 6260 by two dimensional checkerboard dilution method in presence of anidulafungin; method in brief: as §1
[28] = tested on: Meyerozyma guilliermondii; experiment: Antibiofilm activity against Candida guilliermondii a83 assessed as fractional inhibitory concentration by two dimensional checkerboard dilution method in presence of anidulafungin; method in brief: as §2
[29] = tested on: Meyerozyma guilliermondii; experiment: Antibiofilm activity against Candida guilliermondii a83 by two dimensional checkerboard dilution method in presence of anidulafungin; method in brief: as §1
Candida albicans [30] = experiment: Antibiofilm activity against Candida albicans ATCC 24433 by two dimensional checkerboard dilution method in presence of anidulafungin; method in brief: as §1
[31] = tested on: Meyerozyma guilliermondii; experiment: Potentiation of anidulafungin-induced antibiofilm activity against Candida guilliermondii a83 assessed as anidulafungin-fractional inhibitory concentration index by two dimensional checkerboard dilution method; method in brief: as §2
Candida albicans [32] = experiment: Potentiation of anidulafungin-induced antibiofilm activity against Candida albicans 17a18 at 0.1 uM to 100 mM after 48 hrs by XTT reduction assay relative to control; parameters: scale not given: the % may be the effect or the level left; method in brief: as §1
[33] = tested on: Meyerozyma guilliermondii; experiment: Antibiofilm activity against Candida guilliermondii a410 assessed as fractional inhibitory concentration by two dimensional checkerboard dilution method in presence of anidulafungin; method in brief: as §2
Candida albicans [34] = experiment: Antibiofilm activity against Candida albicans ATCC 24433 assessed as fractional inhibitory concentration by two dimensional checkerboard dilution method in presence of anidulafungin; method in brief: as §2
Nakaseomyces glabratus [35] = experiment: Antibiofilm activity against Candida glabrata ATCC 15126 assessed as fractional inhibitory concentration by two dimensional checkerboard dilution method in presence of anidulafungin; method in brief: as §2
Candida albicans [36] = experiment: Antibiofilm activity against Candida albicans ATCC 90028 by two dimensional checkerboard dilution method in presence of anidulafungin; method in brief: as §1
Candida albicans [37] = experiment: Antibiofilm activity against Candida albicans ATCC 10231 by two dimensional checkerboard dilution method in presence of anidulafungin; method in brief: as §1
Candida albicans [38] = experiment: Antibiofilm activity against Candida albicans 17a18 by two dimensional checkerboard dilution method in presence of anidulafungin; method in brief: as §1
Candida albicans [39] = experiment: Antibiofilm activity against Candida albicans ATCC 90028 assessed as fractional inhibitory concentration by two dimensional checkerboard dilution method in presence of anidulafungin; method in brief: as §2
[40] = tested on: Meyerozyma guilliermondii; experiment: Potentiation of anidulafungin-induced antibiofilm activity against Candida guilliermondii ATCC 6260 assessed as anidulafungin-fractional inhibitory concentration index by two dimensional checkerboard dilution method; method in brief: as §2

Compound	MIC [1]	MIC (Nakaseomyces glabratus [2])	MIC (Candida albicans [3])	MIC (Nakaseomyces glabratus [4])	MIC (Candida albicans [5])	MIC (Candida albicans [6])	MIC [7]	MIC (Candida albicans [8])	fractional inhibitory concentration index (FICI) (Nakaseomyces glabratus [9])	MIC (Nakaseomyces glabratus [10]) [µM]	Activity (Nakaseomyces glabratus [11]) [%]	Activity (Nakaseomyces glabratus [12]) [%]	fractional inhibitory concentration index (FICI) (Candida albicans [13])	fractional inhibitory concentration index (FICI) (Nakaseomyces glabratus [14])	Ratio (Nakaseomyces glabratus [15])	Activity (Candida albicans [16]) [%]	MIC (Nakaseomyces glabratus [17]) [µM]	Activity [18] [%]	Activity (Candida albicans [19]) [%]	fractional inhibitory concentration index (FICI) [20]	further results
CCCCCOc1ccc(-c2ccc(-c3ccc(C(=O)N[C@@H]4C[C@@H](O)[C@@H](O)NC(=O)[C@@H]5[C@@H](O)[C@@H](C)CN5C(=O)[C@H]([C@@H](C)O)NC(=O)[C@H]([C@H](O)[C@@H](O)c5ccc(O)cc5)NC(=O)[C@@H]5C[C@@H](O)CN5C(=O)[C@H]([C@H](C)O)NC4=O)cc3)cc2)cc1	2 µg/mL	2 µg/mL	2 µg/mL	2 µg/mL	2 µg/mL	2 µg/mL	2 µg/mL	2 µg/mL													
CC(=O)Oc1ccccc1C(=O)O [ASPIRIN]	1000 µM	200 µM	200 µM	200 µM	200 µM	1000 µM	1000 µM	1000 µM	0.1	10	48.58	32.32	0.1	0.1	0.05	82.81	10	46.22	57.84	0.15	Activity [21]: 41.54%; fractional inhibitory concentration index (FICI) (Candida albicans [22]): 0.15; Activity [23]: 45.32%; Ratio (Candida albicans [24]): 0.05; Activity (Nakaseomyces glabratus [25]): 29.02%; Activity (Nakaseomyces glabratus [26]): 49.78%; MIC [27]: 100 µM; Ratio [28]: 0.05; MIC [29]: 10 µM; MIC (Candida albicans [30]): 100 µM; fractional inhibitory concentration index (FICI) [31]: 0.1; Activity (Candida albicans [32]): 51.74%; Ratio [33]: 0.1; Ratio (Candida albicans [34]): 0.1; Ratio (Nakaseomyces glabratus [35]): 0.05; MIC (Candida albicans [36]): 10 µM; MIC (Candida albicans [37]): 10 µM; MIC (Candida albicans [38]): 10 µM; Ratio (Candida albicans [39]): 0.05; fractional inhibitory concentration index (FICI) [40]: 0.15
O=C([O-])Cc1ccccc1Nc1c(Cl)cccc1Cl.[Na+] [DICLOFENAC SODIUM]	100000 µM	100000 µM	100000 µM	100000 µM	100000 µM	100000 µM	100000 µM	100000 µM	0.3	20000	58.66	44.54	0.1	0.3	0.2	66.15	20000	57.87	71.04	0.45	Activity [21]: 54.28%; fractional inhibitory concentration index (FICI) (Candida albicans [22]): 0.1; Activity [23]: 55.64%; Ratio (Candida albicans [24]): 0.05; Activity (Nakaseomyces glabratus [25]): 54.44%; Activity (Nakaseomyces glabratus [26]): 65.96%; MIC [27]: 40000 µM; Ratio [28]: 0.2; MIC [29]: 20000 µM; MIC (Candida albicans [30]): 5000 µM; fractional inhibitory concentration index (FICI) [31]: 0.3; Activity (Candida albicans [32]): 64.25%; Ratio [33]: 0.4; Ratio (Candida albicans [34]): 0.05; Ratio (Nakaseomyces glabratus [35]): 0.2; MIC (Candida albicans [36]): 5000 µM; MIC (Candida albicans [37]): 5000 µM; MIC (Candida albicans [38]): 5000 µM; Ratio (Candida albicans [39]): 0.05; fractional inhibitory concentration index (FICI) [40]: 0.45
CC(C)Cc1ccc(C(C)C(=O)O)cc1 (stereo not drawn) [IBUPROFEN]	200 µM	200 µM	1000 µM	200 µM	1000 µM	1000 µM	200 µM	1000 µM	0.25	40	62.33	53.44	0.25	0.25	0.2	59.51	40	56.78	61.43	0.3	Activity [21]: 51.31%; fractional inhibitory concentration index (FICI) (Candida albicans [22]): 0.3; Activity [23]: 52.11%; Ratio (Candida albicans [24]): 0.05; Activity (Nakaseomyces glabratus [25]): 57.23%; Activity (Nakaseomyces glabratus [26]): 57.46%; MIC [27]: 20 µM; Ratio [28]: 0.2; MIC [29]: 40 µM; MIC (Candida albicans [30]): 1000 µM; fractional inhibitory concentration index (FICI) [31]: 0.25; Activity (Candida albicans [32]): 64.22%; Ratio [33]: 0.1; Ratio (Candida albicans [34]): 0.1; Ratio (Nakaseomyces glabratus [35]): 0.2; MIC (Candida albicans [36]): 1000 µM; MIC (Candida albicans [37]): 50 µM; MIC (Candida albicans [38]): 50 µM; Ratio (Candida albicans [39]): 0.1; fractional inhibitory concentration index (FICI) [40]: 0.3
